In ChEMBL document CHEMBL3286396, “Discovery and Synthesis of C-Nucleosides as Potential New Anti-HCV Agents” (ACS Med Chem Lett, 2014):
pEC50, pIC50: −log10 of the molar value.

Key:
[1] = tested on: Hepatitis C virus; experiment: Antiviral activity against Hepatitis C virus genotype 1a infected in human HuH7 cells assessed as inhibition of subgenomic replicon RNA replication after 72 hrs by luciferase reporter assay; type: functional, cell-based, Hepacivirus hominis; conditions: subtype 1a, Huh-7, 72 h
[2] = tested on: Hepatitis C virus; experiment: Antiviral activity against Hepatitis C virus genotype 1b infected in human HuH7 cells assessed as inhibition of subgenomic replicon RNA replication after 72 hrs by luciferase reporter assay; type: functional, cell-based, Hepacivirus hominis; conditions: Huh-7, 72 h
[3] = Cytotoxicity against human HuH7 cells by MTT assay; type: cell-based, Huh-7
Procedure, shortened: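 Huh-7-derived HCV replicon cell lines were used, with MTT as the vital dye read-out.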

[4] = tested on: Hepatitis C virus; experiment: Antiviral activity against Hepatitis C virus genotype 2a infected in human HuH7 cells assessed as inhibition of subgenomic replicon RNA replication after 72 hrs by luciferase reporter assay; type: functional, cell-based, Hepacivirus hominis; conditions: Huh-7, 72 h
[5] = tested on: Hepatitis C virus; experiment: Antiviral activity against Hepatitis C virus genotype 2b infected in human HuH7 cells assessed as inhibition of subgenomic replicon RNA replication after 72 hrs by luciferase reporter assay; type: functional, cell-based, Hepacivirus hominis; conditions: Huh-7, 72 h
[6] = tested on: Hepatitis C virus; experiment: Antiviral activity against Hepatitis C virus genotype 3a infected in human HuH7 cells assessed as inhibition of subgenomic replicon RNA replication after 72 hrs by luciferase reporter assay; type: functional, cell-based, Hepacivirus hominis; conditions: Huh-7, 72 h
[7] = tested on: Hepatitis C virus; experiment: Antiviral activity against Hepatitis C virus genotype 4a infected in human HuH7 cells assessed as inhibition of subgenomic replicon RNA replication after 72 hrs by luciferase reporter assay; type: functional, cell-based, Hepacivirus hominis; conditions: Huh-7, 72 h
[8] = tested on: Hepatitis C virus; experiment: Antiviral activity against Hepatitis C virus genotype 5a infected in human HuH7 cells assessed as inhibition of subgenomic replicon RNA replication after 72 hrs by luciferase reporter assay; type: functional, cell-based, Hepacivirus hominis; conditions: Huh-7, 72 h
[9] = tested on: Hepatitis C virus; experiment: Antiviral activity against Hepatitis C virus genotype 6a infected in human HuH7 cells assessed as inhibition of subgenomic replicon RNA replication after 72 hrs by luciferase reporter assay; type: functional, cell-based, Hepacivirus hominis; conditions: Huh-7, 72 h
[10] = Drug anabolism in dog hepatocytes assessed as compound level at 10 uM after 24 hrs measured per million cells by mass spectrometer analysis; type: ADME, cell-based, Canis lupus familiaris, Hepatocyte
[11] = Inhibition of N-terminal His6-tagged Hepatitis C virus genotype 1b isolate Con1 NS5B RNA-dependent RNA polymerase activity by plate reader analysis
[12] = Inhibition of C-terminal His6-tagged and C-terminal 21 amino acids truncated Hepatitis C virus genotype 1a H77 NS5B RNA-dependent RNA polymerase activity using polyU or polyC RNA as template by microbeta plate reader analysis; parameters: species or system Hepatitis C virus (isolate H77)
[13] = Inhibition of C-terminal His6-tagged and C-terminal 21 amino acids truncated Hepatitis C virus genotype 2a JFH-1 NS5B RNA-dependent RNA polymerase activity using polyU or polyC RNA as template by microbeta plate reader analysis; parameters: species or system Hepatitis C virus JFH-1
[14] = Inhibition of C-terminal His6-tagged and C-terminal 21 amino acids truncated Hepatitis C virus genotype 3a VRL-69 NS5B RNA-dependent RNA polymerase activity using polyU or polyC RNA as template by microbeta plate reader analysis; parameters: species or system Hepatitis C virus subtype 3a
[15] = Drug anabolism in human HuH7 cells assessed as compound level at 10 uM after 24 hrs measured per million cells by mass spectrometer analysis; type: ADME, cell-based; conditions: huh-7, 24 h
[16] = Inhibition of C-terminal His6-tagged and C-terminal 21 amino acids truncated Hepatitis C virus genotype 5a SA13 NS5B RNA-dependent RNA polymerase activity using polyU or polyC RNA as template by microbeta plate reader analysis
[17] = Inhibition of C-terminal His6-tagged and C-terminal 21 amino acids truncated Hepatitis C virus genotype 7a QC69 NS5B RNA-dependent RNA polymerase activity using polyU or polyC RNA as template by microbeta plate reader analysis; parameters: species or system Hepacivirus hominis
[18] = Drug anabolism in human HuH7 cells assessed as triphosphate level at 10 uM after 24 hrs measured per million cells by mass spectrometer analysis; type: ADME, cell-based; conditions: huh-7, 24 h
[19] = Drug anabolism in human HuH7 cells assessed as diphosphate level at 10 uM after 24 hrs measured per million cells by mass spectrometer analysis; type: ADME, cell-based; conditions: huh-7, 24 h
[20] = Drug anabolism in human HuH7 cells assessed as monophosphate level at 10 uM after 24 hrs measured per million cells by mass spectrometer analysis; type: ADME, cell-based; conditions: huh-7, 24 h
[21] = tested on: Hepatocyte; experiment: Drug anabolism in human hepatocytes assessed as triphosphate level at 10 uM after 24 hrs measured per million cells by mass spectrometer analysis; type: ADME, cell-based
[22] = tested on: Hepatocyte; experiment: Drug anabolism in human hepatocytes assessed as diphosphate level at 10 uM after 24 hrs measured per million cells by mass spectrometer analysis; type: ADME, cell-based
[23] = tested on: Hepatocyte; experiment: Drug anabolism in human hepatocytes assessed as monophosphate level at 10 uM after 24 hrs measured per million cells by mass spectrometer analysis; type: ADME, cell-based
[24] = tested on: Hepatocyte; experiment: Drug anabolism in rat hepatocytes assessed as triphosphate level at 10 uM after 24 hrs measured per million cells by mass spectrometer analysis; type: ADME, cell-based
[25] = tested on: Hepatocyte; experiment: Drug anabolism in rat hepatocytes assessed as diphosphate level at 10 uM after 24 hrs measured per million cells by mass spectrometer analysis; type: ADME, cell-based
[26] = tested on: Hepatocyte; experiment: Drug anabolism in rat hepatocytes assessed as monophosphate level at 10 uM after 24 hrs measured per million cells by mass spectrometer analysis; type: ADME, cell-based
[27] = Drug anabolism in dog hepatocytes assessed as triphosphate level at 10 uM after 24 hrs measured per million cells by mass spectrometer analysis; type: ADME, cell-based, Canis lupus familiaris, Hepatocyte
[28] = Drug anabolism in dog hepatocytes assessed as diphosphate level at 10 uM after 24 hrs measured per million cells by mass spectrometer analysis; type: ADME, cell-based, Canis lupus familiaris, Hepatocyte
[29] = Drug anabolism in dog hepatocytes assessed as monophosphate level at 10 uM after 24 hrs measured per million cells by mass spectrometer analysis; type: ADME, cell-based, Canis lupus familiaris, Hepatocyte
[30] = Total clearance in Sprague-Dawley rat at 2 mg/kg, iv and 5 mg/kg, po by WinNonlin non-compartmental analysis; type: ADME, organism-based; conditions: in vivo
Procedure, shortened: (§1)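 PK study animals were male Sprague–Dawley rats.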

[31] = Volume of distribution at steady state in Sprague-Dawley rat at 2 mg/kg, iv and 5 mg/kg, po by WinNonlin non-compartmental analysis; type: ADME, organism-based; conditions: in vivo, read-out: Vdss
Procedure, shortened: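 Pharmacokinetics were determined in male Sprague–Dawley rats.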

[32] = Cmax in Sprague-Dawley rat at 5 mg/kg, po by WinNonlin non-compartmental analysis; type: ADME, organism-based; parameters: dose 5 mg/kg, route oral; conditions: in vivo; procedure, shortened: as §1
[33] = Total clearance in Beagle dog at 2 mg/kg, iv and 5 mg/kg, po by WinNonlin non-compartmental analysis; type: ADME, organism-based, Canis lupus familiaris; conditions: in vivo
[34] = Volume of distribution at steady state in Beagle dog at 2 mg/kg, iv and 5 mg/kg, po by WinNonlin non-compartmental analysis; type: ADME, organism-based, Canis lupus familiaris; conditions: in vivo, read-out: Vdss
[35] = Cmax in Beagle dog at 5 mg/kg, po by WinNonlin non-compartmental analysis; type: ADME, organism-based, Canis lupus familiaris; parameters: dose 5 mg/kg, route oral; conditions: in vivo
[36] = Total clearance in cynomolgus monkey at 2 mg/kg, iv and 5 mg/kg, po by WinNonlin non-compartmental analysis; type: ADME, organism-based, Macaca fascicularis; conditions: in vivo
[37] = Volume of distribution at steady state in cynomolgus monkey at 2 mg/kg, iv and 5 mg/kg, po by WinNonlin non-compartmental analysis; type: ADME, organism-based, Macaca fascicularis; conditions: in vivo, read-out: Vdss
[38] = Cmax in cynomolgus monkey at 5 mg/kg, po by WinNonlin non-compartmental analysis; type: ADME, organism-based, Macaca fascicularis; parameters: dose 5 mg/kg, route oral; conditions: in vivo
[39] = Mitochondrial toxicity in human HepG2 cells assessed as increase in lactate production up to 10 uM measured for 14 days; type: cell-based, Mitochondria; conditions: hepg2, 336 h
[40] = Mitochondrial toxicity in human HepG2 cells assessed as decrease in mitochondrial DNA content up to 10 uM measured for 14 days; type: cell-based, Mitochondria; conditions: hepg2, 336 h
[41] = Cytotoxicity in rat liver epithelial cells; type: cell-based, Epithelial cell
[42] = Cytotoxicity in rat kidney fibroblasts; parameters: species or system Fibroblast
[43] = Cytotoxicity in rat heart myoblasts; parameters: species or system Myoblast
[44] = Inhibition of erythroid progenitor proliferation in human bone marrow cells up to 100 uM; type: cell-based; conditions: bone marrow cell
[45] = Inhibition of myeloid progenitor proliferation in human bone marrow cells up to 100 uM; type: cell-based; conditions: bone marrow cell
[46] = tested on: Salmonella typhimurium; experiment: Genotoxicity in Salmonella typhimurium by Ames test; type: toxicity, organism-based; conditions: salmonella enterica subsp. enterica serovar typhimurium
[47] = tested on: Rattus norvegicus; experiment: Toxicity in rat assessed as animal death up to 400 mg/kg, po administered as single dose; type: organism-based; parameters: dose 400 mg/kg, route oral; conditions: in vivo
[48] = tested on: Hepatocyte; experiment: Drug anabolism in human hepatocytes assessed as compound level at 10 uM after 24 hrs measured per million cells by mass spectrometer analysis; type: ADME, cell-based
[49] = tested on: Hepatocyte; experiment: Drug anabolism in rat hepatocytes assessed as compound level at 10 uM after 24 hrs measured per million cells by mass spectrometer analysis; type: ADME, cell-based

Work on `C[C@@]1(O)[C@H](O)[C@@H](CO)O[C@H]1c1ccc2c(N)ncnn12` yielded a pEC50 [1] of 6.12, a pEC50 [2] of 5.80 and a CC50 [3] greater than 100000 nM. The pEC50 [4] was 6.20, the pEC50 [5] was 6.39 and the pEC50 [6] was 6.38. For the same compound, the pEC50 [7] was 6.06, the pEC50 [8] was 6.09 and the pEC50 [9] was 6.00. For the same compound, the Drug metabolism [10] was 29.7 pmol, the pIC50 [11] was 6.43 and the pIC50 [12] was 6.24. It also gave a pIC50 [13] of 6.41, a pIC50 [14] of 6.30 and a Drug metabolism [15] of 31.8 pmol. For the same compound, the pIC50 [16] was 6.32, the pIC50 [17] was 6.09 and the Drug metabolism [18] was 9.33 pmol. The Drug metabolism [19] was 0.53 pmol, the Drug metabolism [20] was 3.36 pmol and the Drug metabolism [21] was 487 pmol. For the same compound, the Drug metabolism [22] was 40.5 pmol, the Drug metabolism [23] was 27.6 pmol and the Drug metabolism [24] was 49.9 pmol. For the same compound, the Drug metabolism [25] was 9.7 pmol, the Drug metabolism [26] was 7.3 pmol and the Drug metabolism [27] was 51.2 pmol. It also gave a Drug metabolism [28] of 8.3 pmol, a Drug metabolism [29] of 7 pmol and a clearance [30] of 18.8 mL/min/kg. The Vd [31] was 4.19 L/kg, the Cmax [32] was 2380 nM and the clearance [33] was 11.4 mL/min/kg. It also gave a Vd [34] of 5.22 L/kg, a Cmax [35] of 8360 nM and a clearance [36] of 20.5 mL/min/kg. For the same compound, the Vd [37] was 2.43 L/kg, the Cmax [38] was 820 nM and the Activity [39] was “Non-toxic”. The Activity [40] was “Non-toxic”, the CC50 [41] was 190000 nM and the CC50 [42] was greater than 250000 nM. For the same compound, the CC50 [43] was greater than 250000 nM, the Activity [44] was “Non-toxic” and the Activity [45] was “Non-toxic”. The Activity [46] was “Non-toxic”, the Activity [47] was “Toxic” and the Drug metabolism [48] was 46.2 pmol. It also gave a Drug metabolism [49] of 16.9 pmol.
